# Assay results gathered from unrelated publications.
# Each line is one published result; the experiments were not run side by side.
# CDKL1: Cyclin-dependent kinase-like 1 (CDKL1, Homo sapiens, UniProt Q00532)
# ULK1: Serine/threonine-protein kinase ULK1 (ULK1, Homo sapiens, UniProt O75385)
Structure (SMILES),target,test,test system,setting,quantity,result
Cc1cc(NC(=O)c2cccc3cc(-c4cccc5[nH]nc(N)c45)ccc23)ccc1F,"Hepatocyte growth factor receptor (MET, Homo sapiens, UniProt P08581, D1228N)","enzyme activity, inhibitor",,0.1 µM,activity vs control,120%
N#CC1c2c([nH]c3c(Cl)c(Cl)ccc23)C(=O)NC12CCCCC2 (racemic),CDKL1,"thermal stability, DSF",,10 µM,ΔTm,0.2 °C
FC(F)(F)Oc1cccc(-c2cnc3ccc(-c4ccncc4)nn23)c1,"Mitogen-activated protein kinase kinase kinase 1 (MAP3K1, Homo sapiens, UniProt Q13233)","enzyme activity, inhibitor, radiometric",,5 µM,activity vs control,94%
CCN1CCN(Cc2ccc(NC(=O)c3ccc(C)c(Oc4ccnc5[nH]ccc45)c3)cc2C(F)(F)F)CC1,"Eukaryotic elongation factor 2 kinase (EEF2K, Homo sapiens, UniProt O00418)","target engagement in cells, inhibitor, chemoproteomics",Huh-7,10 µM,inhibition,-20.2%
Cc1nn(CC(F)(F)F)cc1Nc1ncc(Br)c(NCCc2cnc[nH]2)n1,ULK1,"enzyme activity, inhibitor, radiometric",,1 µM,remaining activity,20%
Nc1ncnc2occ(-c3ccc(NC(=O)Nc4cc(C(F)(F)F)ccc4F)cc3)c12,"Serine/threonine-protein kinase 36 (STK36, Homo sapiens, UniProt Q9NRP7)","cell-free assay, inhibitor",,20 µM,remaining signal,87%
NS(=O)(=O)c1ccc(CNc2nc(Nc3cccc(NC(=O)N4CCCC4)c3)ncc2C2CC2)cc1,"Mitogen-activated protein kinase kinase kinase 11 (MAP3K11, Homo sapiens, UniProt Q16584)","enzyme activity, inhibitor, radiometric",,1 µM,remaining activity,72%
CCN1CCC2(CC1)NC(=O)c1c(c3ccc(Cl)c(Cl)c3n1C)C2C#N (racemic),CDKL1,"thermal stability, DSF",,10 µM,ΔTm,-0.1 °C
O=S1(=O)O[C@@H]2[C@H](O)[C@@H](O)[C@H](O)[C@@H](CO)[C@@H]2O1,"Lysosomal alpha-glucosidase (GAA, Homo sapiens, UniProt P10253)","enzyme activity, inhibitor",,pH 4.8,kinact/KI,1070 M⁻¹ s⁻¹
O=C(NCCCNc1nc(Nc2cccc(CN3CCOCC3)c2)ncc1C1CC1)C1CCC1,ULK1,"enzyme activity, inhibitor, radiometric",,1 µM,remaining activity,9%
Cc1cnc(NC2CCOCC2)nc1-n1cnc(C(=O)NC(CN)c2cc(F)cc(Cl)c2)c1 (stereo not shown),"Mitogen-activated protein kinase 1 (Mapk1, Mus musculus, UniProt P63085)","enzyme activity, inhibitor, radiometric",,1 µM,remaining activity,1%
Cn1c2c(c3ccc(Cl)c(Cl)c31)C(C#N)C1(CCOCC1)NC2=O (stereo not shown),CDKL1,"thermal stability, DSF",,10 µM,ΔTm,-0.1 °C
c1cc(-c2nnc3scnn23)ccn1,"Type II inositol 1,4,5-trisphosphate 5-phosphatase (Homo sapiens, UniProt P32019)","enzyme activity, inhibitor",,,Emax,100%
CN1CCC2(CC1)NC(=O)c1c(c3ccc(Cl)c(Cl)c3n1C)C2C#N (racemic),CDKL1,"thermal stability, DSF",,10 µM,ΔTm,0 °C
Cc1ccc(NC(=O)c2ccc(C)c(C(F)(F)F)c2)cc1C#Cc1nn(C2CCC(O)CC2)c2ncnc(N)c12 (stereo not shown),"Hepatocyte growth factor receptor (MET, Homo sapiens, UniProt P08581)",cell-free assay,,10 µM,remaining signal,133%
NS(=O)(=O)c1ccc(CNc2ccnc(Nc3cccc(CN4CCOCC4)c3)n2)cc1,ULK1,"enzyme activity, inhibitor, radiometric",,1 µM,remaining activity,92%
